ChEMBL document CHEMBL4689842, “EUbOPEN Chemogenomics Library wave 1” (2021)
Where “and” joins values, the source holds several entries; their conditions need not be identical. Equal values may be shown once.

Legend:
Type in all cases: toxicity, cell-based
[1] = system: Fibroblast; test: Multiplex assay against human fibroblast
Outline: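 On a CQ1 microscope at 37°C and 5% CO2, live cells were imaged after compound addition. They had been stained at seeding with Hoechst33342, BioTracker Green Microtubule Cytoskeleton Dye, MitoTracker Red and Annexin V Alexa Fluor 680. CellPathfinder machine-learning gating assigned cells to Hoechst high-intensity objects or normal cells, normal cells to healthy, pyknosed or fragmented nuclei, and pyknosed cells to mitotic or apoptotic. Tubulin, mitochondrial-mass and membrane-permeability phenotypes are per cents of healthy-nucleus cells.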

[2] = system: U2OS; test: Incucyte cell viability with U2OS; details: human, 10 µM, compound concentration 10 uM; note: filed as whole numbers so only -1 and 0 and 1 occur
[3] = system: HEK-293T; test: Incucyte cell viability with HEK293T; details: human, 10 µM, compound concentration 10 uM; note: filed as whole numbers so only -1 and 0 and 1 occur
[4] = system: Fibroblast; test: Incucyte cell viability with human fibroblast; details: 10 µM, compound concentration 10 uM; note: filed as whole numbers so only -1 and 0 and 1 occur
[5] = 12 h, 1 µM, compound concentration 1 uM, replicate 1
[6] = 12 h, 1 µM, compound concentration 1 uM, replicate 2
[7] = 12 h, 10 µM, compound concentration 10 uM, replicate 1
[8] = 12 h, 10 µM, compound concentration 10 uM, replicate 2
[9] = 24 h, 1 µM, compound concentration 1 uM, replicate 1
[10] = 24 h, 1 µM, compound concentration 1 uM, replicate 2
[11] = 24 h, 10 µM, compound concentration 10 uM, replicate 1
[12] = 24 h, 10 µM, compound concentration 10 uM, replicate 2
[13] = 48 h, 10 µM, compound concentration 10 uM, replicate 1
[14] = 48 h, 10 µM, compound concentration 10 uM, replicate 2
[15] = 0 h, replicate number 1, timepoint 0 hours
[16] = 6 h, replicate number 1, timepoint 6 hours
[17] = 12 h, replicate number 1, timepoint 12 hours
[18] = 18 h, replicate number 1, timepoint 18 hours
[19] = 24 h, replicate number 1, timepoint 24 hours

## CC(C)Oc1ccc(C(=O)N[C@H](CNC(=O)CN(C)C)Cc2ccc(-c3cn4cccc([C@H](C)O)c4n3)cc2)cc1Cl [GSK-923295A]
[1]; [5]
  Population Apoptotic (%): 71%
  Population Fragmented Nuclei (%): 32%
  Population Healthy Nuclei (%): 48%
  Population Hoechst High Intensity Objects (%): 12%
  Population Membrane Permeable-Phenotype (%): 9%
  Population Mitochondria Different-Phenotype (%): 5%
  Population Mitotic Cells (%): 28%
  Population Normal (%): 87%
  Population Pyknosed Nuclei (%): 18%
  Population Tubulin-Different-Phenotype (%): 20%
  Total Cell Count: 256
[1]; [6]
  Population Apoptotic (%): 100%
  Population Fragmented Nuclei (%): 49%
  Population Healthy Nuclei (%): 43%
  Population Hoechst High Intensity Objects (%): 31%
  Population Mitochondria Different-Phenotype (%): 31%
  Population Mitotic Cells (%): 0%
  Population Normal (%): 68%
  Population Pyknosed Nuclei (%): 7%
  Population Tubulin-Different-Phenotype (%): 40%
  Total Cell Count: 74
[1]; [7]
  Population Apoptotic (%): 53% and 65%
  Population Fragmented Nuclei (%): 34% and 27%
  Population Healthy Nuclei (%): 34% and 50%
  Population Hoechst High Intensity Objects (%): 30% and 28%
  Population Mitochondria Different-Phenotype (%): 11% and 7%
  Population Mitotic Cells (%): 46% and 34%
  Population Normal (%): 69% and 71%
  Population Pyknosed Nuclei (%): 30% and 21%
  Population Tubulin-Different-Phenotype (%): 82% and 59%
[1]; [8]
  Population Apoptotic (%): 75% and 30%
  Population Healthy Nuclei (%): 28% and 73%
  Population Membrane Permeable-Phenotype (%): 42% and 30%
  Population Mitotic Cells (%): 25% and 69%
  Population Normal (%): 65% and 97%
  Population Pyknosed Nuclei (%): 16% and 17%
  Population Tubulin-Different-Phenotype (%): 92% and 100%
  Total Cell Count: 75 and 76
[1]; [9]
  Population Apoptotic (%): 65%
  Population Fragmented Nuclei (%): 27%
  Population Healthy Nuclei (%): 58%
  Population Hoechst High Intensity Objects (%): 18%
  Population Membrane Permeable-Phenotype (%): 6%
  Population Mitochondria Different-Phenotype (%): 7%
  Population Mitotic Cells (%): 34%
  Population Normal (%): 81%
  Population Pyknosed Nuclei (%): 14%
  Population Tubulin-Different-Phenotype (%): 10%
  Total Cell Count: 266
[1]; [10]
  Population Apoptotic (%): 100%
  Population Fragmented Nuclei (%): 58%
  Population Healthy Nuclei (%): 34%
  Population Hoechst High Intensity Objects (%): 26%
  Population Membrane Permeable-Phenotype (%): 10%
  Population Mitochondria Different-Phenotype (%): 15%
  Population Mitotic Cells (%): 0%
  Population Normal (%): 73%
  Population Pyknosed Nuclei (%): 6%
  Population Tubulin-Different-Phenotype (%): 25%
  Total Cell Count: 79
[1]; [11]
  Population Apoptotic (%): 64% and 60%
  Population Fragmented Nuclei (%): 34% and 27%
  Population Healthy Nuclei (%): 44% and 54%
  Population Hoechst High Intensity Objects (%): 34% and 39%
  Population Membrane Permeable-Phenotype (%): 26% and 10%
  Population Mitochondria Different-Phenotype (%): 26% and 11%
  Population Mitotic Cells (%): 35% and 39%
  Population Normal (%): 65% and 60%
  Population Pyknosed Nuclei (%): 20% and 17%
  Population Tubulin-Different-Phenotype (%): 76% and 61%
[1]; [12]
  Population Apoptotic (%): 75% and 35%
  Population Healthy Nuclei (%): 35% and 64%
  Population Mitochondria Different-Phenotype (%): 96%
  Population Mitotic Cells (%): 25% and 65%
  Population Normal (%): 50% and 97%
  Population Pyknosed Nuclei (%): 9% and 24%
  Population Tubulin-Different-Phenotype (%): 73% and 100%
  Total Cell Count: 83 and 72
[1]; [13]
  Population Apoptotic (%): 71%
  Population Fragmented Nuclei (%): 35%
  Population Healthy Nuclei (%): 50%
  Population Hoechst High Intensity Objects (%): 46%
  Population Membrane Permeable-Phenotype (%): 11%
  Population Mitochondria Different-Phenotype (%): 7%
  Population Mitotic Cells (%): 28%
  Population Normal (%): 53%
  Population Pyknosed Nuclei (%): 13%
  Population Tubulin-Different-Phenotype (%): 65%
  Total Cell Count: 96
[1]; [14]
  Population Apoptotic (%): 57%
  Population Fragmented Nuclei (%): 32%
  Population Healthy Nuclei (%): 55%
  Population Hoechst High Intensity Objects (%): 35%
  Population Membrane Permeable-Phenotype (%): 9%
  Population Mitochondria Different-Phenotype (%): 6%
  Population Mitotic Cells (%): 42%
  Population Normal (%): 64%
  Population Pyknosed Nuclei (%): 11%
  Population Tubulin-Different-Phenotype (%): 71%
  Total Cell Count: 281
[2]; [15]
  Growth Rate: 0
[2]; [16]
  Growth Rate: 0
[2]; [17]
  Growth Rate: 0
[2]; [18]
  Growth Rate: 0
[2]; [19]
  Growth Rate: 0
[3]; [15]
  Growth Rate: 0
[3]; 6 h, replicate number 2, timepoint 6 hours
  Growth Rate: 0
[3]; [17]
  Growth Rate: 0
[3]; [18]
  Growth Rate: 0
[3]; [19]
  Growth Rate: 0
[4]; [15]
  Growth Rate: 0
[4]; 0 h, replicate number 2, timepoint 0 hours
  Growth Rate: 1
[4]; [16]
  Growth Rate: 0
[4]; [17]
  Growth Rate: 0
[4]; [18]
  Growth Rate: 0
[4]; [19]
  Growth Rate: 0
